Each structure is given as a SMILES string. Active and inactive are the calls of the source. The rule behind the calls is not given here. Bounds are passed on as bounds.

For one assay, the target named is T1, Gonadotropin-releasing hormone receptor (Rattus norvegicus, UniProt P30969).
T1 sequence (P30969 whole entry): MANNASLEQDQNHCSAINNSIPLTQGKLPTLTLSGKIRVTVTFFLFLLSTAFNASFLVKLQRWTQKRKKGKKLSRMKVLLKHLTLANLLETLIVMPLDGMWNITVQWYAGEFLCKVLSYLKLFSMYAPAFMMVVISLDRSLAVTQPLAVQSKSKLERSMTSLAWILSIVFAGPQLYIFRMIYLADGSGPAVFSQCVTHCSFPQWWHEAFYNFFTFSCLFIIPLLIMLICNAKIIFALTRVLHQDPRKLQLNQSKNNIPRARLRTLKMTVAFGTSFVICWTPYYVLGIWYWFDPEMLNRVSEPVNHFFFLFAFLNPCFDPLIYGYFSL
In words: Inhibition of binding of radiolabeled histrelin to Gonadotropin-releasing hormone receptor (GnRHr) in rat pituitary gland membranes. Type of assay: cell membranes, Membrane. Summed up: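 Rat anterior pituitary membranes (male and female glands equal numbers), homogenized in 0.32 M sucrose/aprotinin, 4000g pellet, diluted 15-fold in 10 mM Hepes, 0.2% BSA, pH 7.6. Filtration onto PEI-treated glass filters, scintillation counting. IC50 in nM, duplicate, n = 1.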
Regarding `CC(=O)Nc1ccc(C[C@H](NC(=O)[C@@H](NC=O)NC(=O)[C@@H](Cc2cccnc2)NC(=O)[C@@H](Cc2ccc(Cl)cc2)NC(=O)[C@@H](Cc2ccc3ccccc3c2)NC(C)=O)C(=O)N[C@H](Cc2ccc(NC(C)=O)cc2)C(=O)N[C@@H](CC(C)C)C(=O)N[C@@H](CCCCNC(C)C)C(=O)N2CCC[C@H]2C(=O)N[C@H](C)C(N)=O)cc1` (single isomer, unassigned), the half-inhibitory concentration (IC50) was determined as 0.63 nM.

Compound `CN[C@@H](NC(=O)[C@@H]1CCCN1C(=O)[C@H](CCCCNC(C)C)NC(=O)[C@H](CC(C)C)NC(=O)[C@@H](Cc1ccc(NC(C)=O)cc1)NC(=O)[C@H](Cc1ccc(NC(C)=O)cc1)NC(=O)[C@H](CO)NC(=O)[C@@H](Cc1cccnc1)NC(=O)[C@@H](Cc1ccc(Cl)cc1)NC(=O)[C@@H](Cc1ccc2ccccc2c1)NC(C)=O)C(N)=O` yielded an IC50 of 0.9 nM.

In turn, `CC(=O)Nc1ccc(C[C@H](NC(=O)[C@H](NC(=O)CO)NC(=O)[C@@H](Cc2cccnc2)NC(=O)[C@@H](Cc2ccc(Cl)cc2)NC(=O)[C@@H](Cc2ccc3ccccc3c2)NC(C)=O)C(=O)N[C@H](Cc2ccc(NC(C)=O)cc2)C(=O)N[C@@H](CC(C)C)C(=O)N[C@@H](CCCCNC(C)C)C(=O)N2CCC[C@H]2C(=O)N[C@H](C)C(N)=O)cc1` (single isomer, unassigned) yielded a half-inhibitory concentration (IC50) of 0.3 nM.

Turning to `CC(=O)Nc1ccc(C[C@H](NC(=O)[C@H](CO)NC(=O)[C@@H](Cc2cccnc2)NC(=O)[C@@H](NC(=O)[C@@H](Cc2ccc3ccccc3c2)NC(C)=O)N(C)C(=O)c2ccc(Cl)cc2)C(=O)N[C@H](Cc2ccc(NC(C)=O)cc2)C(=O)N[C@@H](CC(C)C)C(=O)N[C@@H](CCCCNC(C)C)C(=O)N2CCC[C@H]2C(=O)N[C@H](C)C(N)=O)cc1` (mixture of isomers), the IC50 worked out at 280 nM.

For the compound `CC(=O)Nc1ccc(C[C@H](NC(=O)[C@H](CO)NC(=O)[C@H](NC(=O)c2cccnc2)NC(=O)[C@@H](Cc2ccc(Cl)cc2)NC(=O)[C@@H](Cc2ccc3ccccc3c2)NC(C)=O)C(=O)N[C@H](Cc2ccc(NC(C)=O)cc2)C(=O)N[C@@H](CC(C)C)C(=O)N[C@@H](CCCCNC(C)C)C(=O)N2CCC[C@H]2C(=O)N[C@H](C)C(N)=O)cc1`, the half-maximal inhibitory concentration (IC50) came to 0.76 nM.

`CC(=O)Nc1ccc(C[C@H](NC(=O)[C@H](CO)NC(=O)[C@@H](Cc2cccnc2)NC(=O)[C@@H](NC(=O)c2cn[nH]c2N)NC(=O)[C@@H](Cc2ccc3ccccc3c2)NC(C)=O)C(=O)N[C@H](Cc2ccc(NC(C)=O)cc2)C(=O)N[C@@H](CC(C)C)C(=O)N[C@@H](CCCCNC(C)C)C(=O)N2CCC[C@H]2C(=O)N[C@H](C)C(N)=O)cc1` (single isomer, unassigned): the IC50 was over 1000 nM.

In turn, `CC(=O)Nc1ccc(C[C@H](NC(=O)[C@H](CO)NC(=O)[C@@H](Cc2cccnc2)NC(=O)[C@@H](Cc2ccc(Cl)cc2)NC(=O)[C@@H](Cc2ccc3ccccc3c2)NC(C)=O)C(=O)N[C@@H](C(=O)N[C@@H](CC(C)C)C(=O)N[C@@H](CCCCNC(C)C)C(=O)N2CCC[C@H]2C(=O)N[C@H](C)C(N)=O)N(C)C(=O)c2ccc(NC(C)=O)cc2)cc1` (mixture of isomers) showed an IC50 of 1.9 nM.

Regarding `CC(=O)Nc1ccc(C[C@H](NC(=O)[C@H](CO)NC(=O)[C@@H](Cc2cccnc2)NC(=O)[C@@H](Cc2ccc(Cl)cc2)NC(=O)[C@@H](Cc2ccc3ccccc3c2)NC(C)=O)C(=O)N[C@H](Cc2ccc(NC(C)=O)cc2)C(=O)N[C@@H](CC(C)C)C(=O)N[C@H](C(=O)N2CCC[C@H]2C(=O)N[C@H](C)C(N)=O)N(C)C(=O)CCNC(C)C)cc1` (single isomer, unassigned), the IC50 was 0.5 nM.

For `CC(=O)Nc1ccc(C[C@H](NC(=O)[C@H](CO)NC(=O)[C@@H](NC(=O)c2cccnc2)NC(=O)[C@@H](Cc2ccc(Cl)cc2)NC(=O)[C@@H](Cc2ccc3ccccc3c2)NC(C)=O)C(=O)N[C@H](Cc2ccc(NC(C)=O)cc2)C(=O)N[C@@H](CC(C)C)C(=O)N[C@@H](CCCCNC(C)C)C(=O)N2CCC[C@H]2C(=O)N[C@H](C)C(N)=O)cc1`, the IC50 was found to be 0.63 nM.

The compound `CC(=O)Nc1ccc(C[C@H](NC(=O)[C@H](CO)NC(=O)[C@@H](Cc2cccnc2)NC(=O)[C@@H](Cc2ccc(Cl)cc2)NC(=O)[C@@H](NC(C)=O)NC(=O)c2ccc3ccccc3c2)C(=O)N[C@H](Cc2ccc(NC(C)=O)cc2)C(=O)N[C@@H](CC(C)C)C(=O)N[C@@H](CCCCNC(C)C)C(=O)N2CCC[C@H]2C(=O)N[C@H](C)C(N)=O)cc1` gave an IC50 of 3 nM.

`CC(=O)Nc1ccc(C[C@H](NC(=O)[C@H](CO)NC(=O)[C@@H](Cc2cccnc2)NC(=O)[C@@H](Cc2ccc(Cl)cc2)NC(=O)[C@@H](Cc2ccc3ccccc3c2)NC(C)=O)C(=O)N[C@H](Cc2ccc(NC(C)=O)cc2)C(=O)N[C@@H](CC(C)C)C(=O)N[C@@H](CCCCNC(C)C)C(=O)N2CCC[C@H]2C(=O)N[C@H](NC=O)C(N)=O)cc1` (single isomer, unassigned) came in with an IC50 of 0.59 nM.

Another assay relates to Rattus norvegicus. As to the kind of experiment: Ratio of ovulated rats to total number of rats determined in a anti-ovulatory assay by administering 5 microg of compound; 0/8. Type of assay: functional, organism-based.
`CC(=O)Nc1ccc(C[C@H](NC(=O)[C@@H](NC=O)NC(=O)[C@@H](Cc2cccnc2)NC(=O)[C@@H](Cc2ccc(Cl)cc2)NC(=O)[C@@H](Cc2ccc3ccccc3c2)NC(C)=O)C(=O)N[C@H](Cc2ccc(NC(C)=O)cc2)C(=O)N[C@@H](CC(C)C)C(=O)N[C@@H](CCCCNC(C)C)C(=O)N2CCC[C@@H]2C(=O)N[C@H](C)C(N)=O)cc1` (single isomer, unassigned): the ov. rat/total entry was “Active”.

The next assay deals with Rattus norvegicus. In words: Ratio of ovulated rats to total number of rats determined in a anti-ovulatory assay by administering 2.5 microg of compound; 0/8. It counts as functional, organism-based.
Regarding `CC(=O)Nc1ccc(C[C@H](NC(=O)[C@H](CO)NC(=O)[C@@H](Cc2cccnc2)NC(=O)[C@@H](Cc2ccc(Cl)cc2)NC(=O)[C@@H](Cc2ccc3ccccc3c2)NC(C)=O)C(=O)N[C@H](Cc2ccc(NC(C)=O)cc2)C(=O)N[C@@H](CC(C)C)C(=O)N[C@@H](CCCCNC(C)C)C(=O)N2CCC[C@@H]2C(=O)N[C@@H](C)C(N)=O)cc1`, the ov. rat/total entry was “Active”.

Turning to `CN[C@@H](NC(=O)[C@H]1CCCN1C(=O)[C@H](CCCCNC(C)C)NC(=O)[C@H](CC(C)C)NC(=O)[C@@H](Cc1ccc(NC(C)=O)cc1)NC(=O)[C@H](Cc1ccc(NC(C)=O)cc1)NC(=O)[C@H](CO)NC(=O)[C@@H](Cc1cccnc1)NC(=O)[C@@H](Cc1ccc(Cl)cc1)NC(=O)[C@@H](Cc1ccc2ccccc2c1)NC(C)=O)C(N)=O`, the ov. rat/total entry is “Active”.

For the next assay, the system named is Rattus norvegicus. In words: Ratio of ovulated rats to total number of rats determined in a anti-ovulatory assay by administering 2.5 microg of compound; 2/8. Type of assay: functional, organism-based.
`CC(=O)Nc1ccc(C[C@H](NC(=O)[C@H](CO)NC(=O)[C@@H](NC(=O)c2ccncc2)NC(=O)[C@@H](Cc2ccc(Cl)cc2)NC(=O)[C@@H](Cc2ccc3ccccc3c2)NC(C)=O)C(=O)N[C@H](Cc2ccc(NC(C)=O)cc2)C(=O)N[C@@H](CC(C)C)C(=O)N[C@@H](CCCCNC(C)C)C(=O)N2CCC[C@@H]2C(=O)N[C@H](C)C(N)=O)cc1` (single isomer, unassigned): the ov. rat/total entry is “Partially active”.

For the compound `CC(=O)Nc1ccc(C[C@H](NC(=O)[C@H](CO)NC(=O)[C@@H](Cc2cccnc2)NC(=O)[C@@H](Cc2ccc(Cl)cc2)NC(=O)[C@@H](Cc2ccc3ccccc3c2)NC(C)=O)C(=O)N[C@@H](C(=O)N[C@@H](CC(C)C)C(=O)N[C@@H](CCCCNC(C)C)C(=O)N2CCC[C@@H]2C(=O)N[C@H](C)C(N)=O)N(C)C(=O)c2ccc(NC(C)=O)cc2)cc1` (mixture of isomers), the ov. rat/total entry was “Partially active”.

The next assay concerns Rattus norvegicus. In words: Ratio of ovulated rats to total number of rats determined in a anti-ovulatory assay by administering 10 microg of compound; 0/8. Type of assay: functional, organism-based.
Turning to `CC(=O)Nc1ccc(C[C@H](NC(=O)[C@H](CO)NC(=O)[C@@H](NC(=O)c2ccncc2)NC(=O)[C@@H](Cc2ccc(Cl)cc2)NC(=O)[C@@H](Cc2ccc3ccccc3c2)NC(C)=O)C(=O)N[C@H](Cc2ccc(NC(C)=O)cc2)C(=O)N[C@@H](CC(C)C)C(=O)N[C@@H](CCCCNC(C)C)C(=O)N2CCC[C@@H]2C(=O)N[C@H](C)C(N)=O)cc1` (single isomer, unassigned), the ov. rat/total result is “Active”.

The test system of a further assay is Rattus norvegicus. In words: Ratio of ovulated rats to total number of rats determined in a anti-ovulatory assay by administering 1 microg of compound; 8/8. It counts as functional, organism-based.
For `CC(=O)Nc1ccc(C[C@H](NC(=O)[C@H](CO)NC(=O)[C@@H](Cc2cccnc2)NC(=O)[C@@H](Cc2ccc(Cl)cc2)NC(=O)[C@@H](Cc2ccc3ccccc3c2)NC(C)=O)C(=O)N[C@H](Cc2ccc(NC(C)=O)cc2)C(=O)N[C@@H](CC(C)C)C(=O)N[C@@H](CCCCNC(C)C)C(=O)N2CCC[C@@H]2C(=O)N[C@@H](C)C(N)=O)cc1`, the ov. rat/total entry was “inactive”.

Take `CN[C@@H](NC(=O)[C@H]1CCCN1C(=O)[C@H](CCCCNC(C)C)NC(=O)[C@H](CC(C)C)NC(=O)[C@@H](Cc1ccc(NC(C)=O)cc1)NC(=O)[C@H](Cc1ccc(NC(C)=O)cc1)NC(=O)[C@H](CO)NC(=O)[C@@H](Cc1cccnc1)NC(=O)[C@@H](Cc1ccc(Cl)cc1)NC(=O)[C@@H](Cc1ccc2ccccc2c1)NC(C)=O)C(N)=O`: the ov. rat/total entry was “inactive”.

A word on the IC50: it is the concentration that gives 50% inhibition. Low readings indicate greater potency in that assay, high ones weaker potency in that assay.

Values taken from ChEMBL document CHEMBL1130231, “Betidamino acid scan of the GnRH antagonist acyline” (J Med Chem, 1997).
